Active and inactive are the calls of the source. The rule behind the calls is not given here.
Experiments:
[1] = Oral bioavailability in monkey plasma at 20 mg/kg measured up to 24 hrs by LC/MS analysis; type: ADME, organism-based, Macaca mulatta; conditions: rhesus monkey
Summary of the method: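 Monkey i.v./p.o. study: oral 20mg/kg in 10% DMSO, 0.1% Tween 80, 0.5% hydroxypropylmethylcellulose in water; i.v. dose 1mg/kg.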

progesterone receptor = molecular target: T1, progesterone receptor (Homo sapiens, UniProt P06401); assay: Inhibition of radioligand binding to progesterone receptor (unknown origin) at 1 uM relative to control
T1 sequence (P06401 whole entry): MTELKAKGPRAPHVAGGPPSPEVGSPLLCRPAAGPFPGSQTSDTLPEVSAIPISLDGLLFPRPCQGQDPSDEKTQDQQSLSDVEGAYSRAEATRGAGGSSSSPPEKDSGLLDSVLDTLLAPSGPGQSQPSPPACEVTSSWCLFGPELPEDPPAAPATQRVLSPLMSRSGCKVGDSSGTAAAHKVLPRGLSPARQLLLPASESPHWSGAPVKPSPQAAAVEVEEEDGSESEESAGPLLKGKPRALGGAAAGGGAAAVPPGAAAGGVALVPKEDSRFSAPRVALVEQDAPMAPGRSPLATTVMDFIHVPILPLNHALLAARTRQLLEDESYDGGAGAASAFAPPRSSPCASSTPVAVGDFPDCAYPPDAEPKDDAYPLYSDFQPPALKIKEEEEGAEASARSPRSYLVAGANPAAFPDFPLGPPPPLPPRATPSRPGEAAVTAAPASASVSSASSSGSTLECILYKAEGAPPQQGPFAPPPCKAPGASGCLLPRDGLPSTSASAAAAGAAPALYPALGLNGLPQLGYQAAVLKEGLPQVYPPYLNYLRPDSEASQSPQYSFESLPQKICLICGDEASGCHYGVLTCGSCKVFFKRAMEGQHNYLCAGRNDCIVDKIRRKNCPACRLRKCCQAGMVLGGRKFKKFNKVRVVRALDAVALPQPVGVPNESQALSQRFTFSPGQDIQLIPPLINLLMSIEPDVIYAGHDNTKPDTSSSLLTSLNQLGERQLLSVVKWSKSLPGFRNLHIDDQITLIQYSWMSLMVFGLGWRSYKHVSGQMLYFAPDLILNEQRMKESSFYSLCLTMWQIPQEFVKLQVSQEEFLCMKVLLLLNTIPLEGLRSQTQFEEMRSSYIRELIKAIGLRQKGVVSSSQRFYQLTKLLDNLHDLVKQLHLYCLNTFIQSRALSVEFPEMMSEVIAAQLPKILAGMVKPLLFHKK

Rattus norvegicus = assay: In vivo antagonist activity at glucocorticoid receptor in Sprague-Dawley rat cortisone model of exogenous Cushing's syndrome assessed as inhibition of plasma insulin levels at 30 mg/kg, po bid via gavage for 6 days pretreated for 12 hrs followed by cortisone 21-acetate treatment measured 24 hrs after last cortisone 21-acetate treatment; type: functional, organism-based
Summary of the method: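 Male Sprague Dawley rats (200-250g), 3-day vehicle baseline, groups of eight. Compound as suspension in DMSO:Tween 80:0.5% HPMC 10:0.1:89.9, oral gavage twice daily for 6 days; cortisone 21-acetate 30mg/kg s.c. daily in 1% methylcellulose. Tail-vein blood 24 h after last cortisone (12 h after last compound); glucose by clinical reagent, insulin by ultrasensitive rat ELISA.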

[2] = Protein binding in human plasma; type: ADME, cell-free; conditions: read-out: PPB (converted)
[3] = Protein binding in monkey plasma; type: ADME, cell-free, Macaca mulatta; conditions: rhesus monkey, read-out: PPB (converted)
Cytochrome P450 3A4 [4] = molecular target: T2, Cytochrome P450 3A4 (Homo sapiens, UniProt P08684); assay: Inhibition of CYP3A4 (unknown origin); type: ADME
Cytochrome P450 1A2 [5] = molecular target: T3, Cytochrome P450 1A2 (Homo sapiens, UniProt P05177); assay: Time-dependent inhibition of CYP1A2 (unknown origin); type: ADME
T3 sequence (P05177 whole entry): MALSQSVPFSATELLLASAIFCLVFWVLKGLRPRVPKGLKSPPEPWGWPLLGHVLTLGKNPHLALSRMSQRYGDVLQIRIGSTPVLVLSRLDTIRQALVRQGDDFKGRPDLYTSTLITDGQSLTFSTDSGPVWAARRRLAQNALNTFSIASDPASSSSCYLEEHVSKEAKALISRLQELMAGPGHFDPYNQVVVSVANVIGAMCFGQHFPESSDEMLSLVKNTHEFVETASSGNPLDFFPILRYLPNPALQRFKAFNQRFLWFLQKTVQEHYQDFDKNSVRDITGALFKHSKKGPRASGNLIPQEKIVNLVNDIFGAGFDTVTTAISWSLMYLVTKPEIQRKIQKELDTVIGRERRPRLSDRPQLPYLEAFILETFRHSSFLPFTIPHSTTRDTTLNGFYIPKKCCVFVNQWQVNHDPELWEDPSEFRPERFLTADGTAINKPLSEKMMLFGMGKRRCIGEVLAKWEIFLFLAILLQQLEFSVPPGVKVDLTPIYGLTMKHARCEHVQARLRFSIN

Cytochrome P450 2D6 = Cytochrome P450 2D6 (Homo sapiens, UniProt P10635); assay: Time-dependent inhibition of CYP2D6 (unknown origin); type: ADME
Cytochrome P450 3A5 = Cytochrome P450 3A5 (Homo sapiens, UniProt P20815); assay: Time-dependent inhibition of CYP3A5 (unknown origin); type: ADME
Cytochrome P450 1A2 [6] = molecular target: T3, Cytochrome P450 1A2; assay: Induction of CYP1A2 in human hepatocytes; type: ADME, cell-based
Cytochrome P450 3A4 [7] = molecular target: T2, Cytochrome P450 3A4; assay: Induction of CYP3A4 in human hepatocytes; type: ADME, cell-based
[8] = molecular target: T4, Glucocorticoid receptor (Homo sapiens) (UniProt P04150); assay: Agonist activity at glucocorticoid receptor in human primary hepatocytes assessed as induction of tyrosine amino transferase activity measured after 20 hrs relative to control; type: cell-based
T4 sequence (whole entry): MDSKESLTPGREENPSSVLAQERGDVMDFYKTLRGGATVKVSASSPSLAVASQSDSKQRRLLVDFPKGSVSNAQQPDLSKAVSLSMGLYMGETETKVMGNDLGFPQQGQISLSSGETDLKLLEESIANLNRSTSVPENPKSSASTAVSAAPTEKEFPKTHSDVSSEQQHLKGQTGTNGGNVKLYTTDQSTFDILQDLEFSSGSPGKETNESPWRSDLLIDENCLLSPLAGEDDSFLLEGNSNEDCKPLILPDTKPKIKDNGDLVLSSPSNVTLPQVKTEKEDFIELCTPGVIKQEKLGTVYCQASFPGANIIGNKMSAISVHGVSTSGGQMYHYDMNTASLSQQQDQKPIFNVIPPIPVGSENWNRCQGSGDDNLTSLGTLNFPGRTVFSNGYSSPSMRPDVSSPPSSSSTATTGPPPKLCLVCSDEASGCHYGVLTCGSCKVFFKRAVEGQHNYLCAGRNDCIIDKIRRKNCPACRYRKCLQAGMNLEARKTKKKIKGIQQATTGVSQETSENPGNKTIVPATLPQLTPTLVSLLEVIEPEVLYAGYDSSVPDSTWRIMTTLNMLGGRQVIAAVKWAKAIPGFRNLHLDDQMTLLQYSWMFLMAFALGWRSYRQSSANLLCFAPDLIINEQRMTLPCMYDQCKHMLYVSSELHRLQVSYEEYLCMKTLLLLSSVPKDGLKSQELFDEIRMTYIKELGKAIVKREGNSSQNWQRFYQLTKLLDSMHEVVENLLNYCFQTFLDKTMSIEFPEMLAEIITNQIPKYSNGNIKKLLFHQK

T2 sequence (P08684 whole entry): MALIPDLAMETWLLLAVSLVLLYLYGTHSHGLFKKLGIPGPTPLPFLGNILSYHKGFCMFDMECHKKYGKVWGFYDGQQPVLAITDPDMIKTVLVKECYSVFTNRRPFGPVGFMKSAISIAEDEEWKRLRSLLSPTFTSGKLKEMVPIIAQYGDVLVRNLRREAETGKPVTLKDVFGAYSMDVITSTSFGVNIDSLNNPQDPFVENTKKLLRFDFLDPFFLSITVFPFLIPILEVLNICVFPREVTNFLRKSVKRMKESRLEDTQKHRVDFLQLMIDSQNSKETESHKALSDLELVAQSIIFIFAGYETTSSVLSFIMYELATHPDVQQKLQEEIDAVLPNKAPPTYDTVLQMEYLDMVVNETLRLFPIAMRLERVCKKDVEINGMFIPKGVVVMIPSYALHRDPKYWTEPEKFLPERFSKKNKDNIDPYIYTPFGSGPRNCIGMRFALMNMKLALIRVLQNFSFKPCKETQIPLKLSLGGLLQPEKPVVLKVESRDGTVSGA
Chain of Cytochrome P450 2D6 (P10635 whole entry): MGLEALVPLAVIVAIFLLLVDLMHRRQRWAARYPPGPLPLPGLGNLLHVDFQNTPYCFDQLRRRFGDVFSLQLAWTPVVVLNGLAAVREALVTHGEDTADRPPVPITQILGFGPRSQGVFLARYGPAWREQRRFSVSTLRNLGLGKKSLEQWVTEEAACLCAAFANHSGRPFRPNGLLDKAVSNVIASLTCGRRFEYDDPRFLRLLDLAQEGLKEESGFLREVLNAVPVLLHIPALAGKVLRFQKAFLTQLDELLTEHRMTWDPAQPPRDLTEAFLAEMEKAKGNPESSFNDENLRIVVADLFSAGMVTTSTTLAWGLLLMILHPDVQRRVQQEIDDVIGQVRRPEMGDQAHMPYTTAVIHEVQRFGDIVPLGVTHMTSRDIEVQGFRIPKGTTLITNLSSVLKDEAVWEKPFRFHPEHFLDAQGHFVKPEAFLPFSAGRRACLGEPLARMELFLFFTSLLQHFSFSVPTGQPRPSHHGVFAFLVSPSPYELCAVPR
Chain of Cytochrome P450 3A5 (P20815 whole entry): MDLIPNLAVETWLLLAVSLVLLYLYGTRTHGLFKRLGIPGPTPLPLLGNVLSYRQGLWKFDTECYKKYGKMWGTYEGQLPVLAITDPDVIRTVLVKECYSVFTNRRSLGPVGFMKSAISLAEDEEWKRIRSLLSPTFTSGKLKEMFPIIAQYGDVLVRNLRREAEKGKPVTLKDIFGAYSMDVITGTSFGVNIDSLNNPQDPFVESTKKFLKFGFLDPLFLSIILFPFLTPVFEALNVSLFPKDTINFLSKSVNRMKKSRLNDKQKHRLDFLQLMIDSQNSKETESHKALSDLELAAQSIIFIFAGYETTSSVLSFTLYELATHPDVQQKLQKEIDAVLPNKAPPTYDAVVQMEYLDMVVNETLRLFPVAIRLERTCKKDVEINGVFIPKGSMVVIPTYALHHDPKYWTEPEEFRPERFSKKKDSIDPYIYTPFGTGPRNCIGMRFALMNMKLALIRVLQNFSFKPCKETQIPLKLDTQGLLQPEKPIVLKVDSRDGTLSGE

Question: For Cn1cc(S(=O)(=O)N2CCC3=Cc4c(cnn4-c4ccc(F)cc4)C[C@]3(C(=O)c3cc(C(F)(F)F)ccn3)C2)cn1 [RELACORILANT], which bioavailability [1] is on record?
Answer: 88%

Question: What about the inhibition at 1 µM (progesterone receptor) of the same compound?
Answer: < 10%

Question: And the inhibition (Rattus norvegicus)?
Answer: Active

Question: What about the fraction unbound [2] of the same compound?
Answer: 0.005

Question: And the fraction unbound [3]?
Answer: 0.011

Question: What about the IC50 (Cytochrome P450 3A4 [4]) of the same compound?
Answer: 1.3 µM

Question: What about the TDI (Cytochrome P450 1A2 [5]) of the same compound?
Answer: Not Active

Question: What about the TDI (Cytochrome P450 2D6) of the same compound?
Answer: Not Active

Question: And the TDI (Cytochrome P450 3A5)?
Answer: Not Active

Question: And the Activity (Cytochrome P450 1A2 [6])?
Answer: Not Active

Question: What about the Activity (Cytochrome P450 3A4 [7]) of the same compound?
Answer: Not Active

Question: What about the Emax [8] of the same compound?
Answer: 0%

Source: ChEMBL document CHEMBL4049426, “Identification of the Clinical Candidate (R)-(1-(4-Fluorophenyl)-6-((1-methyl-1H-pyrazol-4-yl)sulfonyl)-4,4a,5,6,7,8-hexahydro-1H-pyrazolo[3,4-g]isoquinolin-4a-yl)(4-(trifluoromethyl)pyridin-2-yl)methanone (CORT125134): A Selective Glucocorticoid Receptor (GR) Antagonist” (J Med Chem, 2017)
